The values below come from ChEMBL document CHEMBL2069298, “Putative mycobacterial efflux inhibitors from the seeds of Aframomum melegueta” (J Nat Prod, 2012).

Test [1] has as its system Mycolicibacterium smegmatis. The experiment in a line: Antimicrobial activity against Mycobacterium smegmatis str. MC2 155 ATCC 700084 incubated for 72 hrs in 7H9 T medium supplemented with 10% Middlebrook ADC enrichment by MTT assay. The test is classed as functional. Conditions: MC2 155 ATCC 700084, 72 h. The method in brief:
(§1)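 M. smegmatis mc2 155 grown on Columbia blood agar with 5% horse blood at 37 °C. Compounds in DMSO, serially diluted in Mueller-Hinton broth or 7H9 T ADC. Inoculum set to McFarland 0.5, then 5 × 10^5 cfu/mL, mixed 1:1 with the dilutions. Read with MTT after 72 h at 37 °C. MIC is the lowest concentration inhibiting growth.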
On the technique in general: Formazan colour is commonly taken as a measure of viable cells.

Test [2] concerns Mycolicibacterium smegmatis. Description: Antimicrobial activity against Mycobacterium smegmatis str. MC2 155 ATCC 700084 incubated for 72 hrs in Mueller-Hinton broth medium by MTT assay. The test is classed as functional. Conditions: MC2 155 ATCC 700084, 72 h. The method in brief:
as §1

Test [3] deals with Mycolicibacterium smegmatis MC2 155. Description: Inhibition of Multidrug resistance efflux pump in Mycobacterium smegmatis str. MC2 155 ATCC 700084 assessed as reduction in ethidium bromide MIC presence of test compound at 64 mg/L. The method in brief:
(§2)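 Broth dilution in MHB with strain mc2 155 from blood agar. Modulator at half its MHB MIC was included in the medium while the antibiotic or EtBr was serially diluted. Inoculum 5 × 10^5 cfu/mL. MTT read-out after 72 h at 37 °C. Value is the fold change in MIC.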

The test system is the same in test [4]. The experiment in a line: Inhibition of Multidrug resistance efflux pump in Mycobacterium smegmatis str. MC2 155 ATCC 700084 assessed as reduction in ciprofloxacin bromide MIC presence of test compound at 64 mg/L. Summed up:
as §2

The test system is the same in test [5]. Description: Inhibition of Multidrug resistance efflux pump in Mycobacterium smegmatis str. MC2 155 ATCC 700084 assessed as fractional inhibitory concentration index in presence of ethidium bromide. Summed up: (§3)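 Combination testing in MHB broth dilution against mc2 155. Either the modulator or the antibiotic (EtBr or rifampicin) was held in the medium while the partner was serially diluted. 5 × 10^5 cfu/mL inoculum, MTT read-out after 72 h at 37 °C. Fractional inhibitory concentration index derived from the combined MICs.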

Test [6] has the same test system. The experiment in a line: Inhibition of Multidrug resistance efflux pump in Mycobacterium smegmatis str. MC2 155 ATCC 700084 assessed as reduction in ethambutol bromide MIC presence of test compound at 64 mg/L. Summed up: as §2
The test system is the same in test [7]. The experiment in a line: Inhibition of Multidrug resistance efflux pump in Mycobacterium smegmatis str. MC2 155 ATCC 700084 assessed as reduction in isoniazid bromide MIC presence of test compound at 64 mg/L. Summed up: as §2
Test [8] has the same test system. Description: Inhibition of Multidrug resistance efflux pump in Mycobacterium smegmatis str. MC2 155 ATCC 700084 assessed as reduction in rifampicin bromide MIC presence of test compound at 64 mg/L. The method in brief:
as §2

For test [9] the test system is unchanged. Description: Inhibition of Multidrug resistance efflux pump in Mycobacterium smegmatis str. MC2 155 ATCC 700084 assessed as fractional inhibitory concentration index in presence of rifampicin. Summed up: as §3
For test [10] the test system is unchanged. The experiment in a line: Inhibition of Multidrug resistance efflux pump in Mycobacterium smegmatis str. MC2 155 ATCC 700084 assessed as reduction in ethidium bromide MIC presence of test compound at 32 mg/L. The method in brief:
as §2

Test [11] shares this test system. The experiment in a line: Inhibition of Multidrug resistance efflux pump in Mycobacterium smegmatis str. MC2 155 ATCC 700084 assessed as reduction in ciprofloxacin bromide MIC presence of test compound at 32 mg/L. Summed up: as §2
Test [12] shares this test system. Description: Inhibition of Multidrug resistance efflux pump in Mycobacterium smegmatis str. MC2 155 ATCC 700084 assessed as reduction in ethambutol bromide MIC presence of test compound at 32 mg/L. The method in brief: as §2
Test [13] has the same test system. Description: Inhibition of Multidrug resistance efflux pump in Mycobacterium smegmatis str. MC2 155 ATCC 700084 assessed as reduction in isoniazid bromide MIC presence of test compound at 32 mg/L. The method in brief:
as §2

The test system is the same in test [14]. Description: Inhibition of Multidrug resistance efflux pump in Mycobacterium smegmatis str. MC2 155 ATCC 700084 assessed as reduction in rifampicin bromide MIC presence of test compound at 32 mg/L. The method in brief: as §2
Test [15] shares this test system. Description: Inhibition of Multidrug resistance efflux pump in Mycobacterium smegmatis str. MC2 155 ATCC 700084 assessed as increase in relative ethidium bromide fluorescence accumulation at 0.5 MIC level by fluorimetric assay (reference value: 6057.1 +/- 508.6 RFU). The method in brief: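 Cells grown in 7H9 T with 10% ADC at 37 °C. Compounds at half their 7H9 T ADC MIC, with 0.5 mg/L EtBr and 0.4% glucose at 37 °C. Fluorescence tracked in a microtiter plate until steady state. Relative fluorescence is the mean of the last 10 min of four assays, compared with the EtBr-only control.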

The test system is the same in test [16]. Description: Inhibition of Multidrug resistance efflux pump in Mycobacterium smegmatis str. MC2 155 ATCC 700084 assessed as increase in normalized ethidium bromide fluorescence efflux at 0.5 MIC level by fluorimetric assay (reference value: 0.581 +/- 0.051 ratio). Summed up:
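Cells grown in 7H9 T ADC at 37 °C and loaded with 4 mg/L EtBr plus 256 mg/L verapamil. EtBr efflux followed fluorometrically in a microtiter plate with compounds at half their 7H9 T ADC MIC. Normalized fluorescence is the mean of the last 10 min of four assays, compared with the EtBr control.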

A short description of test [17]: (§4) Inhibition of Multidrug resistance efflux pump in Mycobacterium smegmatis str. MC2 155 ATCC 700084 assessed as increase in normalized ethidium bromide fluorescence efflux at 0.5 MIC level by fluorimetric assay. Further details: species or system Mycolicibacterium smegmatis MC2 155.
Test [18] has as its system Mycolicibacterium smegmatis MC2 155. The experiment in a line: Inhibition of Multidrug resistance efflux pump in Mycobacterium smegmatis str. MC2 155 ATCC 700084 assessed as reduction in ethidium bromide MIC presence of test compound at 16 mg/L. The method in brief:
as §2

For test [19] the test system is unchanged. The experiment in a line: Inhibition of Multidrug resistance efflux pump in Mycobacterium smegmatis str. MC2 155 ATCC 700084 assessed as reduction in ciprofloxacin bromide MIC presence of test compound at 16 mg/L. Summed up:
as §2

Test [20] shares this test system. Description: Inhibition of Multidrug resistance efflux pump in Mycobacterium smegmatis str. MC2 155 ATCC 700084 assessed as reduction in ethambutol bromide MIC presence of test compound at 16 mg/L. Summed up: as §2
Test [21] has the same test system. Description: Inhibition of Multidrug resistance efflux pump in Mycobacterium smegmatis str. MC2 155 ATCC 700084 assessed as reduction in isoniazid bromide MIC presence of test compound at 16 mg/L. Summed up:
as §2

The test system is the same in test [22]. The experiment in a line: Inhibition of Multidrug resistance efflux pump in Mycobacterium smegmatis str. MC2 155 ATCC 700084 assessed as reduction in rifampicin bromide MIC presence of test compound at 16 mg/L. Summed up: as §2
For test [23] the test system is unchanged. Described as §4.

SMILES strings stand for the structures. pIC50: −log10 of the molar value. In brackets after ≈: the same amount, converted by molar mass.

As usually defined, the MIC is the smallest concentration in the dilution series that meets the test's criterion for growth inhibition. Low readings indicate greater potency, high ones weaker potency. With `CCCCC[C@H](O)CC(=O)CCc1ccc(O)c(OC)c1` [GINGEROL], the MIC in test [1] and in [2] was no less than 128 mg/L in each case. For the same molecule, the fold change (FC) in test [3] is 2; in test [4], 1; in [6], 1; in test [7], 1; in test [8], 1. Besides, the fractional inhibitory concentration index (FICI) in [5] was determined as 1; in test [9], 2.

For `CCCCC[C@H](O)C[C@H](O)CCc1ccc(O)c(OC)c1`, the MIC in test [1] and in test [2] was no less than 128 mg/L each time. The fold change (FC) in [3] is 2; in test [4], 1; in [6], 1; in test [7] it was 1; in test [8], 1. Besides, the fractional inhibitory concentration index (FICI) in test [5] is 1; in test [9] it was 2.

For orientation: pIC50 means the negative decadic logarithm of the IC50, by convention in mol/L. For the molecule `CCCCCCC[C@H](O)CC(=O)CCc1ccc(O)c(OC)c1`, the values for the MIC in [1] and in [2] were no less than 128 mg/L and 64 mg/L (≈ 198 µM), respectively. For the same molecule, the fold change (FC) in test [10] is 8; in test [11], 2; in [12], 2; in test [13], 2; in test [14], 2. The fractional inhibitory concentration index (FICI) came out at 0.19 in [5] and 1 in [9]. Further, in test [15], the RFU worked out at 21900. Besides, the Ratio in [16] came to 0.795. For the same molecule, the negative-log IC50 (pIC50) in test [17] was 4.08.

Regarding `CCCCCCCC(=O)CCc1ccc(O)c(OC)c1`, the MIC in [1] was no less than 128 mg/L; in test [2], 32 mg/L (≈ 115 µM). In addition, the fold change (FC) is 8 in [18]; 1 in test [19]; 1 in test [20]; 4 in test [21]; 4 in test [22]. Further, the fractional inhibitory concentration index (FICI) in test [5] amounted to 0.25; in [9], 0.5. Besides, the RFU in test [15] turned out to be 24600. Besides, the Ratio in test [16] was 0.793. Moreover, the pIC50 in test [17] is 4.20. The inhibition result in test [23] was “Dose-dependent effect”.

As for `CCCCc1ccc(CCc2ccc(O)c(OC)c2)o1`, the minimal inhibitory concentration (MIC) is no less than 128 mg/L in test [1] and 32 mg/L (≈ 117 µM) in test [2]. Also, the fold change (FC) in [18] was 8; in [19] it was 2; in [20], 2; in test [21] it was 4; in test [22] it was 16. In addition, the fractional inhibitory concentration index (FICI) in [5] and in [9] was 0.19 throughout. Further, the RFU in [15] came out at 17200. Also, the Ratio in test [16] was 0.778.

As to `CCCCC[C@H](O)C[C@@H](O)CCc1ccc(O)c(OC)c1`, the MIC in test [1] and in [2] was no less than 128 mg/L in each case. Also, the fold change (FC) was determined as 2 in [3]; 1 in test [4]; 1 in test [6]; 1 in test [7]; 1 in test [8]. Also, the fractional inhibitory concentration index (FICI) came to 1 in test [5] and 2 in test [9].

As for `CCCCC[C@H](O)CC(=O)CCc1ccc(OC)c(OC)c1`, the MIC in test [1] and in test [2] was no less than 128 mg/L in each case. Further, the fold change (FC) in test [3] amounted to 2; in test [4], 1; in test [6], 1; in [7], 1; in test [8], 1. In addition, the values for the fractional inhibitory concentration index (FICI) in test [5] and in [9] were 0.63 and 2, respectively. The RFU in [15] stood at 11800. Also, the Ratio in [16] stood at 0.746.

In the case of `CCCCCC(=O)CC(=O)CCc1ccc(O)c(OC)c1`, the MIC in [1] is no less than 128 mg/L; in test [2] it was 128 mg/L (≈ 438 µM). The fold change (FC) in [3] came out at 8; in [4], 2; in [6], 1; in test [7], 2; in [8], 4. Besides, the fractional inhibitory concentration index (FICI) was 0.25 in test [5] and 0.5 in [9]. In [15], the RFU is 17800. The Ratio in [16] came to 0.789.

For the molecule `CCCCCCCC(O)CCc1ccc(O)c(OC)c1` (racemic), the MIC in [1] was 128 mg/L (≈ 456 µM); in test [2] it was 32 mg/L (≈ 114 µM). For the same molecule, the fold change (FC) came to 4 in [18]; 2 in test [19]; 2 in test [20]; 1 in [21]; 4 in test [22]. For the same molecule, the results for the fractional inhibitory concentration index (FICI) in test [5] and in test [9] were 0.38 and 0.75, respectively. The RFU in test [15] came to 24700. In test [16], the Ratio is 0.792. Also, the pIC50 in test [17] is 4.16.
